# Reference: ChEMBL document CHEMBL1128719, “The synthesis, structure-activity, and structure-side effect relationships of a series of 8-alkoxy- and 5-amino-8-alkoxyquinolone antibacterial agents” (J Med Chem, 1995)
# Tests used:
# Bacteroides fragilis = assay: In vitro antibacterial activity against Bacteroides fragilis BFA; type: functional
# Procedure, shortened: (§1)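 Microtitration (microdilution) MIC determination in μg/mL against a panel of Gram-positive, Gram-negative and anaerobic organisms. Values come from duplicate or triplicate experiments and are stated accurate to ±50%.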
# Clostridioides difficile = assay: In vitro antibacterial activity was tested for Clostridium diff CD1-1; type: functional
# Clostridium perfringens = assay: In vitro antibacterial activity against Clostridium perfringens CP 3-1; type: functional
# Mus musculus [1] = species on record: Mus musculus; assay: (§2) Phototoxic skin reaction in depilated female CD-1 mice; type: toxicity, organism-based; conditions: in vivo
# Procedure, shortened: (§3)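 Female CD-1 mice, depilated, given a single oral or subcutaneous dose. UVA (320–400 nm) exposure for 3 h, starting 1 h post-dose. Initial doses were 30, 100 and 300 mg/kg. PTD50 (dose giving phototoxic skin reaction in 50% of mice) derived by probit method. First day of positive reaction and no-effect dose taken from raw data.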
# Mus musculus [2] = species on record: Mus musculus; assay: Phototoxic skin reaction in depilated female CD-1 mice.; type: functional; procedure, shortened: as §3
# [3] = tested on: Peptoniphilus asaccharolyticus; assay: In vitro antibacterial activity was tested for Pepto asac PA 3-1; type: functional; procedure, shortened: as §1
# Cutibacterium acnes = assay: In vitro antibacterial activity was tested for Propion acnes PA5-1; type: functional; procedure, shortened: as §1
# V79 [4] = assay: (§4) Clonogenic cytotoxicity against Chinese hamster V-79 cells; type: functional, cell-based; conditions: Cricetulus griseus
# Escherichia coli [5] = assay: In vitro antibacterial activity was tested for Escherichia coli H560; type: functional; procedure, shortened: as §1
# Escherichia coli [6] = assay: In vitro antibacterial activity was tested for Escherichia coli Vogel; type: functional; procedure, shortened: as §1
# Enterobacter cloacae = assay: In vitro antibacterial activity was tested for Enterobacter cloacae HA2646; type: functional
# Klebsiella pneumoniae = assay: In vitro antibacterial activity was tested for Klebsiella pneumoniae MGH-2; type: functional; procedure, shortened: as §1
# Providencia rettgeri = assay: In vitro antibacterial activity was tested for Providencia rettgeri H1771; type: functional; procedure, shortened: as §1
# Pseudomonas aeruginosa = assay: In vitro antibacterial activity was tested for Pseudomonas aeruginosa UI-18; type: functional; procedure, shortened: as §1
# Staphylococcus aureus [7] = assay: In vitro antibacterial activity was tested for Staphylococcus aureus H228; type: functional; procedure, shortened: as §1
# Staphylococcus aureus [8] = assay: In vitro antibacterial activity was tested for Staphylococcus aureus UC-76; type: functional; procedure, shortened: as §1
# V79 [9] = assay: as §4; type: functional, cell-based; conditions: Cricetulus griseus; remark: listed apart in the source
# Procedure, shortened: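 Chinese hamster V-79 cells grown overnight, then exposed to drug 3 h at 37 °C; drug medium replaced with fresh medium, cells incubated 5 days and scored for colony formation. IC50 (μg/mL) taken as concentration inhibiting colony formation by 50% versus control.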
# Streptococcus pneumoniae = assay: In vitro antibacterial activity was tested for Streptococcus pneumoniae SV-1; type: functional; procedure, shortened: as §1
# Streptococcus pyogenes = assay: In vitro antibacterial activity was tested for Streptococcus pyogenes C203; type: functional; procedure, shortened: as §1
# Enterococcus faecalis = assay: In vitro antibacterial activity was tested for Streptococcus faecalis MGH-2; type: functional; procedure, shortened: as §1
# Mus musculus [10] = species on record: Mus musculus; assay: as §2; type: functional; procedure, shortened: as §3
Compound,MIC (Bacteroides fragilis),MIC (Clostridioides difficile),MIC (Clostridium perfringens),PTD50 (Mus musculus [1]),No effect dose (Mus musculus [2]),MIC [3],MIC (Cutibacterium acnes),MIC (Escherichia coli [5]),MIC (Escherichia coli [6]),MIC (Enterobacter cloacae),MIC (Klebsiella pneumoniae),MIC (Providencia rettgeri),MIC (Pseudomonas aeruginosa),MIC (Staphylococcus aureus [7]),MIC (Staphylococcus aureus [8]),MIC (Streptococcus pneumoniae),MIC (Streptococcus pyogenes),MIC (Enterococcus faecalis),other results
NC1CCCN(c2c(F)cc3c(=O)c(C(=O)O)cn(C4CC4)c3c2F)C1 (stereo not drawn),1.6 µg/mL,1.6 µg/mL,0.2 µg/mL,55 mg,30 mg,1.6 µg/mL,0.4 µg/mL,–,–,–,–,–,–,–,–,–,–,–,–
CC1(CN)CCN(c2c(F)cc3c(=O)c(C(=O)O)cn(C4CC4)c3c2Cl)C1 (stereo not drawn),0.05 µg/mL,0.2 µg/mL,0.05 µg/mL,< 30 mg,<30 mg,0.2 µg/mL,0.2 µg/mL,–,–,–,–,–,–,–,–,–,–,–,IC50 (V79 [4]): 8.6 µg/mL
NCC1CCCN(c2nc3c(cc2F)c(=O)c(C(=O)O)cn3C2CC2)C1 (stereo not drawn),–,–,–,–,–,–,–,0.4 µg/mL,0.4 µg/mL,0.4 µg/mL,0.8 µg/mL,1.6 µg/mL,6.3 µg/mL,1.6 µg/mL,0.2 µg/mL,0.2 µg/mL,0.2 µg/mL,0.4 µg/mL,IC50 (V79 [9]): 290 µg/mL
COc1c(N2CCCC(N)C2)c(F)c(N)c2c(=O)c(C(=O)O)cn(C3CC3)c12 (stereo not drawn),1.6 µg/mL,1.6 µg/mL,0.2 µg/mL,> 100 mg,100 mg,0.8 µg/mL,0.4 µg/mL,0.05 µg/mL,0.1 µg/mL,0.1 µg/mL,0.2 µg/mL,0.4 µg/mL,1.6 µg/mL,0.025 µg/mL,0.006 µg/mL,0.006 µg/mL,0.013 µg/mL,0.05 µg/mL,IC50 (V79 [4]): 290 µg/mL
NC1CCN(c2cc3c(cc2F)c(=O)c(C(=O)O)cn3C2CC2)C1 (stereo not drawn),1.6 µg/mL,12.5 µg/mL,0.1 µg/mL,> 300 mg,–,1.6 µg/mL,1.6 µg/mL,0.05 µg/mL,0.025 µg/mL,0.025 µg/mL,0.1 µg/mL,0.1 µg/mL,0.1 µg/mL,0.025 µg/mL,0.1 µg/mL,0.1 µg/mL,0.006 µg/mL,0.05 µg/mL,No effect dose (Mus musculus [10]): 300 mg
Nc1c(F)c(N2CCC(N)C2)c(F)c2c1c(=O)c(C(=O)O)cn2C1CC1 (stereo not drawn),–,–,–,52 mg,–,–,–,0.003 µg/mL,0.006 µg/mL,0.006 µg/mL,0.006 µg/mL,0.025 µg/mL,0.05 µg/mL,0.013 µg/mL,0.006 µg/mL,0.006 µg/mL,0.025 µg/mL,0.025 µg/mL,No effect dose (Mus musculus [10]): 30 mg
COc1c(N2CC(C)NC(C)C2)c(F)cc2c(=O)c(C(=O)O)cn(C3CC3)c12 (stereo not drawn),0.8 µg/mL,3.1 µg/mL,0.4 µg/mL,> 100 mg,–,0.8 µg/mL,0.4 µg/mL,0.05 µg/mL,0.1 µg/mL,0.1 µg/mL,0.2 µg/mL,0.8 µg/mL,3.1 µg/mL,0.1 µg/mL,0.05 µg/mL,0.1 µg/mL,0.1 µg/mL,0.2 µg/mL,No effect dose (Mus musculus [10]): 100 mg
NCC1CCCN(c2c(F)c(N)c3c(=O)c(C(=O)O)cn(C4CC4)c3c2F)C1 (stereo not drawn),–,–,–,–,–,–,–,0.025 µg/mL,0.05 µg/mL,0.05 µg/mL,0.1 µg/mL,0.2 µg/mL,0.8 µg/mL,0.025 µg/mL,0.003 µg/mL,0.003 µg/mL,0.13 µg/mL,0.013 µg/mL,IC50 (V79 [9]): 38 µg/mL
COc1c(N2CC(C)NC(C)C2)c(F)c(N)c2c(=O)c(C(=O)O)cn(C3CC3)c12 (stereo not drawn),1.6 µg/mL,3.1 µg/mL,0.4 µg/mL,> 100 mg,100 mg,0.8 µg/mL,1.6 µg/mL,0.1 µg/mL,0.2 µg/mL,0.2 µg/mL,0.4 µg/mL,0.8 µg/mL,3.1 µg/mL,0.1 µg/mL,0.025 µg/mL,0.05 µg/mL,0.1 µg/mL,0.2 µg/mL,–
CCOc1c(N2CCC(C)(CN)C2)c(F)cc2c(=O)c(C(=O)O)cn(C3CC3)c12 (stereo not drawn),1.6 µg/mL,3.1 µg/mL,0.8 µg/mL,> 100 mg,100 mg,0.8 µg/mL,3.1 µg/mL,0.2 µg/mL,0.2 µg/mL,0.2 µg/mL,0.4 µg/mL,0.8 µg/mL,1.6 µg/mL,0.05 µg/mL,0.013 µg/mL,0.1 µg/mL,0.1 µg/mL,0.1 µg/mL,IC50 (V79 [4]): 140 µg/mL
CC1(CN)CCN(c2nc3c(cc2F)c(=O)c(C(=O)O)cn3C2CC2)C1 (stereo not drawn),6.3 µg/mL,25 µg/mL,0.2 µg/mL,> 300 mg,300 mg,1.6 µg/mL,1.6 µg/mL,–,–,–,–,–,–,–,–,–,–,–,–
COc1c(N2CCC(N)C2)c(F)cc2c(=O)c(C(=O)O)cn(C3CC3)c12 (stereo not drawn),0.2 µg/mL,0.4 µg/mL,0.1 µg/mL,> 100 mg,–,0.8 µg/mL,0.4 µg/mL,0.013 µg/mL,0.025 µg/mL,0.025 µg/mL,0.05 µg/mL,0.1 µg/mL,0.4 µg/mL,0.05 µg/mL,0.013 µg/mL,0.025 µg/mL,0.025 µg/mL,0.05 µg/mL,No effect dose (Mus musculus [10]): 100 mg
COc1c(N2CCC(C)(CN)C2)c(F)cc2c(=O)c(C(=O)O)cn(C3CC3)c12 (stereo not drawn),0.4 µg/mL,0.8 µg/mL,0.2 µg/mL,> 100 mg,100 mg,0.8 µg/mL,0.4 µg/mL,0.05 µg/mL,0.1 µg/mL,0.1 µg/mL,0.2 µg/mL,0.4 µg/mL,1.6 µg/mL,0.025 µg/mL,0.006 µg/mL,0.013 µg/mL,0.013 µg/mL,0.025 µg/mL,–
CC1(CN)CCN(c2c(F)c(N)c3c(=O)c(C(=O)O)cn(C4CC4)c3c2F)C1 (stereo not drawn),0.8 µg/mL,1.6 µg/mL,0.025 µg/mL,> 30 mg,30 mg,0.2 µg/mL,0.4 µg/mL,–,–,–,–,–,–,–,–,–,–,–,–
CC1(CN)CCN(c2cc3c(cc2F)c(=O)c(C(=O)O)cn3C2CC2)C1 (stereo not drawn),6.3 µg/mL,6.3 µg/mL,0.2 µg/mL,> 100 mg,100 mg,1.6 µg/mL,1.6 µg/mL,–,–,–,–,–,–,–,–,–,–,–,–
NC1CCCN(c2cc3c(cc2F)c(=O)c(C(=O)O)cn3C2CC2)C1 (stereo not drawn),–,–,–,> 100 mg,100 mg,–,–,–,–,–,–,–,–,–,–,–,–,–,IC50 (V79 [4]): 560 µg/mL
C[C@@H]1CN(c2c(F)cc3c(=O)c(C(=O)O)cn(C4CC4)c3c2F)C[C@H](C)N1,1.6 µg/mL,3.1 µg/mL,0.2 µg/mL,55 mg,–,1.6 µg/mL,0.8 µg/mL,–,–,–,–,–,–,–,–,–,–,–,No effect dose (Mus musculus [10]): 30 mg
CCOc1c(N2CCC(N)C2)c(F)c(N)c2c(=O)c(C(=O)O)cn(C3CC3)c12 (stereo not drawn),3.1 µg/mL,12.5 µg/mL,0.4 µg/mL,> 100 mg,100 mg,0.8 µg/mL,3.1 µg/mL,0.05 µg/mL,0.05 µg/mL,0.1 µg/mL,0.2 µg/mL,0.4 µg/mL,3.1 µg/mL,0.05 µg/mL,0.013 µg/mL,0.05 µg/mL,0.1 µg/mL,0.1 µg/mL,IC50 (V79 [4]): 220 µg/mL
CC1(CN)CCN(c2c(F)cc3c(=O)c(C(=O)O)cn(C4CC4)c3c2F)C1 (stereo not drawn),0.4 µg/mL,1.6 µg/mL,0.1 µg/mL,< 30 mg,<30 mg,0.4 µg/mL,0.4 µg/mL,–,–,–,–,–,–,–,–,–,–,–,IC50 (V79 [4]): 7.7 µg/mL
COc1c(N2CCC(N)C2)c(F)c(N)c2c(=O)c(C(=O)O)cn(C3CC3)c12 (stereo not drawn),1.6 µg/mL,3.1 µg/mL,0.2 µg/mL,> 100 mg,100 mg,0.8 µg/mL,0.8 µg/mL,0.025 µg/mL,0.025 µg/mL,0.05 µg/mL,0.1 µg/mL,0.2 µg/mL,0.8 µg/mL,0.05 µg/mL,0.006 µg/mL,0.05 µg/mL,0.1 µg/mL,0.05 µg/mL,–
O=C(O)c1cn(C2CC2)c2cc(N3CCNCC3)c(F)cc2c1=O [CIPROFLOXACIN],3.1 µg/mL,–,–,172 mg,100 mg,1.6 µg/mL,0.8 µg/mL,0.025 µg/mL,–,–,0.1 µg/mL,0.1 µg/mL,0.4 µg/mL,3.1 µg/mL,0.2 µg/mL,1.6 µg/mL,0.8 µg/mL,0.8 µg/mL,–
NC1CCN(c2c(F)cc3c(=O)c(C(=O)O)cn(C4CC4)c3c2Cl)C1 (stereo not drawn) [CLINAFLOXACIN],0.1 µg/mL,0.4 µg/mL,0.1 µg/mL,23 mg,–,0.4 µg/mL,0.2 µg/mL,0.006 µg/mL,0.013 µg/mL,0.025 µg/mL,0.025 µg/mL,0.025 µg/mL,0.05 µg/mL,0.05 µg/mL,0.013 µg/mL,0.05 µg/mL,0.05 µg/mL,0.05 µg/mL,No effect dose (Mus musculus [10]): 18 mg
